Consider 30 molecules from ChEMBL document CHEMBL1158850, “Structure-activity relationship and classification of flavonoids as inhibitors of xanthine oxidase and superoxide scavengers” (J Nat Prod, 1998).

The nature of experiment [1]: Antioxidant activity assessed as superoxide-scavenging activity by nitrite method. The experiment is classed as functional.
Experiment [2] addresses Xanthine dehydrogenase/oxidase (Homo sapiens, UniProt P47989). As to the kind of experiment: Inhibition of xanthine oxidase assessed as decrease in uric acid production by spectrophotometry. In outline: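 Flavonoid at various concentrations with 50 µM xanthine, 0.2 mM hydroxylamine and 0.1 mM EDTA. Stopped with HCl, then uric acid read as absorbance at 290 nm against an enzyme-free blank. IC50 by linear regression.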

Experiment [3] is described as follows: Prooxidant effect assessed as superoxide production by nitrite method. The experiment is classed as functional. A digest of the protocol:
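Xanthine oxidase (6.25 mU/mL, in 200 mM phosphate buffer pH 7.50) generated superoxide from 50 µM xanthine with 0.2 mM hydroxylamine and 0.1 mM EDTA, plus flavonoid at various concentrations. Incubated 30 min at 37 °C. Superoxide read by the nitrite method: stood 30 min at room temperature, then absorbance at 550 nm. Levels compared with control experiments; IC50 from linear regression.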

Activity calls are given as the source filed them. The calls are words filed in the database; no cut-off is given here.

Sequence of Xanthine dehydrogenase/oxidase (P47989 whole entry): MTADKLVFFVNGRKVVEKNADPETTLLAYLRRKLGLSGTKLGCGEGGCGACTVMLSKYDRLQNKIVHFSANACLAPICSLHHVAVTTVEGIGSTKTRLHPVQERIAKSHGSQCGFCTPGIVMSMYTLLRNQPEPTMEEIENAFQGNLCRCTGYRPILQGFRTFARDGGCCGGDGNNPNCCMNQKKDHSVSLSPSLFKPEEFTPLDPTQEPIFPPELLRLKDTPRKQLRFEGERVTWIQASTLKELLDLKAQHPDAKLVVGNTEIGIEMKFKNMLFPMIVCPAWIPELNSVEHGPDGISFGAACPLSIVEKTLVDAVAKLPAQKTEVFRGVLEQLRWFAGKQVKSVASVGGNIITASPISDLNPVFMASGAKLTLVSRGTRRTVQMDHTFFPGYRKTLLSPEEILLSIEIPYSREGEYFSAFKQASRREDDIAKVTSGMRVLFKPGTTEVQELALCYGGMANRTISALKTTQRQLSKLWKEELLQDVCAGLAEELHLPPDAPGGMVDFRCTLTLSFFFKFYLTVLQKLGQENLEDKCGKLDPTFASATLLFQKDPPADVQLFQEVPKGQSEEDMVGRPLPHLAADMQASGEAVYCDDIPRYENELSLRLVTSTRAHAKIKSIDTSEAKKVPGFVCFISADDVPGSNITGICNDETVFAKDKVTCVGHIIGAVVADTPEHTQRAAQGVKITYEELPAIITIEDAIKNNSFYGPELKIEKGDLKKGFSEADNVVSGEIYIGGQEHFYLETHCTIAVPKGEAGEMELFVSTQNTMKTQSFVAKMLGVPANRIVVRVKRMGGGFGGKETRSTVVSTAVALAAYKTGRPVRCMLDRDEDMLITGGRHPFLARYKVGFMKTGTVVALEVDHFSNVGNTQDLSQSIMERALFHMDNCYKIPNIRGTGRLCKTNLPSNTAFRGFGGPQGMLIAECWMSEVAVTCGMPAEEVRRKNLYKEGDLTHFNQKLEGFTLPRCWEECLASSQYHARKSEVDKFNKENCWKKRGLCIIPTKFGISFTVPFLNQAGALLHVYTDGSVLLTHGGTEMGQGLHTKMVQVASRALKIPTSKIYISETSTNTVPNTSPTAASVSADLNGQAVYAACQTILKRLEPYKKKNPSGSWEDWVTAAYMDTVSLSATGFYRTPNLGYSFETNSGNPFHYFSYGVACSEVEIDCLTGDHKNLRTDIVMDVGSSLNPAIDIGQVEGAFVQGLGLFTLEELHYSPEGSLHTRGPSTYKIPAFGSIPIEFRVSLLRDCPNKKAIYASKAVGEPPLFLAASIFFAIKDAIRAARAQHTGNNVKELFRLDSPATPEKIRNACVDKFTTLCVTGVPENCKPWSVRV

Consider `O=C1c2c(O)cc(O)cc2OC(c2ccc(O)c(O)c2)C1O` (racemic) [TAXIFOLIN], for which, in experiment [1], the IC50 stood at 1730 nM.
On to `O=C1CC(c2ccc(O)cc2)Oc2ccccc21` (configuration not stated) [4'-HYDROXY-FLAVANONE], for which the IC50 in experiment [1] is over 18000 nM; in experiment [2] it was over 30000 nM.
For the molecule `O=c1cc(-c2ccccc2)oc2cc(O)ccc12` [7-HYDROXYFLAVONE], the IC50 in experiment [1] is over 100000 nM; in experiment [2] it was 38000 nM. Also, the outcome in experiment [3] was Active.
Turning to `Oc1cc(O)c2c(c1)O[C@H](c1ccc(O)c(O)c1)[C@H](O)C2` [(-)-EPICATECHIN], the IC50 in experiment [1] is 1590 nM; in experiment [2], over 100000 nM.
With `Oc1ncnc2[nH]ncc12` [ALLOPURINOL], the IC50 in experiment [1] worked out at 230 nM.
As to `O=c1cc(-c2ccc(O)cc2)oc2cc(O)cc(O)c12` [APIGENIN], the IC50 in experiment [1] is 1330 nM; in experiment [2], 700 nM.
The like results for `O=c1cc(-c2ccccc2)oc2cc(O)c(O)c(O)c12` [BAICALEIN] were, in that order, 2720 nM and 2790 nM.
The like results for `O=c1cc(-c2ccccc2)oc2cc(O)cc(O)c12` [CHRYSIN] were, in that order, 1870 nM and 840 nM.
The like results for `COc1cc(-c2cc(=O)c3c(O)cc(O[C@@H]4O[C@H](CO)[C@@H](O)[C@H](O)[C@H]4O[C@@H]4O[C@@H](C)[C@H](O)[C@@H](O)[C@H]4O)cc3o2)ccc1O` [CHRYSOERIOL-7-O-NEOHESPERIDOSIDE] were, in that order, over 100000 nM and over 100000 nM.
On to `Oc1cc(O)c2c(c1)O[C@H](c1ccc(O)c(O)c1)[C@@H](O)C2` [CIANIDANOL], for which the IC50 in experiment [1] is 1610 nM; in experiment [2], over 100000 nM.
The like results for `COc1cc2oc(-c3ccc(O[C@@H]4O[C@H](CO)[C@@H](O)[C@H](O)[C@H]4O)cc3)cc(=O)c2c(O)c1OC` [CIRSIMARIN] were, in that order, over 100000 nM and over 100000 nM.
In the case of `Oc1cc(O)c2c(c1)O[C@H](c1cc(O)c(O)c(O)c1)[C@H](O)C2` [EPIGALLOCATECHIN], the IC50 in experiment [1] was 480 nM; in experiment [2] it was over 100000 nM.
The like results for `O=c1c(O)c(-c2ccc(O)c(O)c2)oc2cc(O)ccc12` [FISETIN] were, in that order, 1840 nM and 4330 nM.
For `O=c1c(O)c(-c2ccccc2)oc2ccccc12` [FLAVONOL] the same measures were over 100000 nM and over 100000 nM.
For `O=c1c(O)c(-c2ccccc2)oc2cc(O)cc(O)c12` [GALANGIN] the same measures were 6740 nM and 1800 nM.
For `COc1cc(-c2oc3cc(O)cc(O)c3c(=O)c2O)ccc1O` [ISORHAMNETIN], the IC50 was found to be 2750 nM in experiment [1] and 2510 nM in experiment [2].
For `O=c1c(O)c(-c2ccc(O)cc2)oc2cc(O)cc(O)c12` [KAEMPFEROL], the IC50 came to 840 nM in experiment [1] and 1060 nM in experiment [2].
The like results for `C[C@@H]1O[C@@H](O[C@H]2[C@H](Oc3cc(O)c4c(=O)cc(-c5ccc(O)c(O)c5)oc4c3)O[C@H](CO)[C@@H](O)[C@@H]2O)[C@H](O)[C@H](O)[C@H]1O` [LONICERIN] were, in that order, 2370 nM and 11900 nM.
`O=c1cc(-c2ccc(O)c(O)c2)oc2cc(O)cc(O)c12` [LUTEOLIN]: the values for the IC50 in experiment [1] and in experiment [2] were 1130 nM and 550 nM, respectively.
For `O=c1c(O)c(-c2ccc(O)cc2O)oc2cc(O)cc(O)c12` [MORIN] the same measures were 9100 nM and 10100 nM.
For `O=c1c(O)c(-c2cc(O)c(O)c(O)c2)oc2cc(O)cc(O)c12` [MYRICETIN] the same measures were 330 nM and 2380 nM.
For the molecule `O=C1C[C@@H](c2ccc(O)cc2)Oc2cc(O)cc(O)c21` [NARINGENIN], the IC50 in experiment [1] and in experiment [2] was over 50000 nM throughout.
As for `C[C@@H]1O[C@@H](OC[C@H]2O[C@@H](Oc3c(-c4ccc(O)cc4)oc4cc(O)cc(O)c4c3=O)[C@H](O)[C@@H](O)[C@@H]2O)[C@H](O)[C@H](O)[C@H]1O` [NICOTIFLOROSIDE], the IC50 in experiment [1] stood at 3400 nM; in experiment [2], 14800 nM.
For `COc1ccc(-c2cc(=O)c3c(OC)c(OC)c(OC)c(OC)c3o2)cc1OC` [NOBILETIN] the same measures were over 100000 nM and over 100000 nM.
The like results for `COc1cc(O)c2c(=O)c(O)c(-c3ccc(OC)c(O)c3)oc2c1` [OMBUINE] were, in that order, 2600 nM and 7700 nM.
As to `O=c1c(O)c(-c2ccc(O)c(O)c2)oc2cc(O)cc(O)c12` [QUERCETIN], the IC50 in experiment [1] came to 1630 nM.
With `C[C@@H]1O[C@@H](Oc2c(-c3ccc(O)c(O)c3)oc3cc(O)cc(O)c3c2=O)[C@H](O)[C@H](O)[C@H]1O` [QUERCITRIN], the IC50 was 8100 nM in experiment [1] and over 100000 nM in experiment [2].
Regarding `C[C@@H]1O[C@@H](OC[C@H]2O[C@@H](Oc3c(-c4ccc(O)c(O)c4)oc4cc(O)cc(O)c4c3=O)[C@H](O)[C@@H](O)[C@@H]2O)[C@H](O)[C@H](O)[C@H]1O` [RUTIN], in experiment [2], the IC50 is 52200 nM.
On to `COc1ccc(-c2cc(=O)c3c(OC)c(OC)c(OC)c(OC)c3o2)cc1` [TANGERETIN], for which the IC50 in experiment [1] and in experiment [2] was over 100000 nM in each case.
On to `O=C(/C=C/c1ccc(O)cc1)OC[C@H]1O[C@@H](Oc2c(-c3ccc(O)cc3)oc3cc(O)cc(O)c3c2=O)[C@H](O)[C@@H](O)[C@@H]1O` [TILIROSIDE], for which the IC50 in experiment [1] and in experiment [2] was over 100000 nM in each case.

As a reminder, the IC50 is the concentration needed to halve the response being measured.
